{
  "source": "ChEMBL document CHEMBL4414557",
  "about": "“Labdanes, Withanolides, and Other Constituents from Physalis nicandroides” (J Nat Prod, 2019)",
  "key": {"[1]": {"target": "Acetylcholinesterase (Electrophorus electricus) (UniProt O42275)", "sequence (O42275 24-633 limits assumed)": "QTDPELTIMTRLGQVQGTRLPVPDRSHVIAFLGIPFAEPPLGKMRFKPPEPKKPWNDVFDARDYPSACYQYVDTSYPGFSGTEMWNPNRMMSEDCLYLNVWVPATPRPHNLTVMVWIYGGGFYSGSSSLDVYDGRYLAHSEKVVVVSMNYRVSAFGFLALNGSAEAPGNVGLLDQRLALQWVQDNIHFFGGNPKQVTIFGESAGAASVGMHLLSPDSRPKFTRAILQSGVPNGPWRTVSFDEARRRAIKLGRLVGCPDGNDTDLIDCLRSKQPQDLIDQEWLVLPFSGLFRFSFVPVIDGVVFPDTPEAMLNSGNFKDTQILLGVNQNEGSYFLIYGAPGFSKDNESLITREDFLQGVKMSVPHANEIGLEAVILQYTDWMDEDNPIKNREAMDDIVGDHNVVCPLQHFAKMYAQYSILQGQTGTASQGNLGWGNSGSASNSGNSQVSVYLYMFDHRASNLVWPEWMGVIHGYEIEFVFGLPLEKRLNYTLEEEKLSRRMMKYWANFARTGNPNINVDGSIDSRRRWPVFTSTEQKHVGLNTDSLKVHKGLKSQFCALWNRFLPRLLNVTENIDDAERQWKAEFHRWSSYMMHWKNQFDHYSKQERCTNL", "assay": "Activation of Electrophorus electricus AChE at 100 uM using acetylthiocholine iodide as substrate preincubated for 30 mins followed by substrate addition and measured after 5 mins by Ellman's method relative to control"}, "[2]": {"system": "Saccharomyces cerevisiae", "assay": "Activation of yeast alpha-glucosidase type 1 at 100 uM using p-Nitrophenyl alpha-D-glucopyranoside as substrate preincubated for 10 mins followed by incubation with substrate for 15 mins and measured after 5 mins by microplate reader analysis relative to control", "summary_of_the_method": "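Yeast α-glucosidase type I (25 μL, 0.2 U mL−1 in PBS) with glutathione (25 μL, 3 mM) in phosphate buffer (67 mM, pH 6.8). Samples were added in DMSO–H2O 1:1 and preincubated 10 min at 37 °C. Then p-nitrophenyl α-D-glucopyranoside (25 μL, 23.2 mM) was added, 15 min at 37 °C with agitation. Stopped with 1 M Na2CO3; A405 read. % vs negative control; triplicate, mean ± SD.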"}, "[3]": {"system": "Saccharomyces cerevisiae", "assay": "Inhibition of yeast alpha-glucosidase type 1 at 100 uM using p-Nitrophenyl alpha-D-glucopyranoside as substrate preincubated for 10 mins followed by incubation with substrate for 15 mins and measured after 5 mins by microplate reader analysis", "summary_of_the_method": "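Sample in DMSO–H2O 1:1 added to PBS (67 mM, pH 6.8) with glutathione (3 mM in PBS) and enzyme (0.2 U mL−1 in PBS), preincubated 10 min at 37 °C. p-Nitrophenyl α-D-glucopyranoside (23.2 mM in PBS) then added, 15 min at 37 °C with agitation. Stopped with 1 M Na2CO3, read at 405 nm after 5 min. Percent inhibition versus negative control, triplicate. Quercetin positive control.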"}, "[4]": {"target": "Acetylcholinesterase (Electrophorus electricus, UniProt O42275)", "sequence (O42275 whole entry)": "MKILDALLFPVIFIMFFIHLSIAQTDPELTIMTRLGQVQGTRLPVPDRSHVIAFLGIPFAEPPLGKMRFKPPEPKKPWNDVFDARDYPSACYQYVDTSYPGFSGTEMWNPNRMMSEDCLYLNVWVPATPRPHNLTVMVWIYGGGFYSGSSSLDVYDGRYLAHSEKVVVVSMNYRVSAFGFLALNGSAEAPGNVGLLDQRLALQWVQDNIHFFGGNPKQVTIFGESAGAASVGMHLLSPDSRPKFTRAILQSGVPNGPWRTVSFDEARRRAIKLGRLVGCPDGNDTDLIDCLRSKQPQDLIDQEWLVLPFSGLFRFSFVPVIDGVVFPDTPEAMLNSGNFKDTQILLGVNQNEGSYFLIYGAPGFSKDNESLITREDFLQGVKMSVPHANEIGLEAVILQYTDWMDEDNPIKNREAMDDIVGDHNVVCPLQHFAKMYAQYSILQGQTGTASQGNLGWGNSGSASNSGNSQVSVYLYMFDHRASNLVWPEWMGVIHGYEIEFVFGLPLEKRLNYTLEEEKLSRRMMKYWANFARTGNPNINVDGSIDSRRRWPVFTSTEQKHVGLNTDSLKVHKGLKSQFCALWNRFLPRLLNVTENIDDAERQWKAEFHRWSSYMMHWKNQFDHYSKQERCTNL", "assay": "Inhibition of Electrophorus electricus AChE using acetylthiocholine iodide as substrate preincubated for 30 mins followed by substrate addition and measured after 5 mins by Ellman's method"}, "[5]": {"target": "Acetylcholinesterase (Electrophorus electricus) (UniProt O42275)", "assay": "Inhibition of Electrophorus electricus AChE at 100 uM using acetylthiocholine iodide as substrate preincubated for 30 mins followed by substrate addition and measured after 5 mins by Ellman's method relative to control"}},
  "note": "Calls of active or inactive are those of the source. The rule behind the calls is not given here.",
  "data": [
    {"smiles": "C/C(=C\\CO)CC[C@@H]1[C@@]2(C)CCCC(C)(C)[C@@H]2CC[C@@]1(C)O", "values": [
      {"measurement": "Activity", "setting": "[1]", "result": "6.7 to 96", "unit": "%"},
      {"measurement": "Activity", "setting": "[2]", "result": "1.1 to 29.4", "unit": "%"}
    ]},
    {"smiles": "C=C1CC[C@H]2C(C)(C)CCC[C@]2(C)[C@H]1C[C@H](O[C@@H]1O[C@H](CO)[C@@H](O)[C@H](O)[C@H]1O)/C(C)=C/COC(=O)CC(C)C", "values": [
      {"measurement": "Activity", "setting": "[1]", "result": "6.7 to 96", "unit": "%"},
      {"measurement": "Activity", "setting": "[2]", "result": "1.1 to 29.4", "unit": "%"}
    ]},
    {"smiles": "C=C1CC[C@H]2C(C)(C)CCC[C@]2(C)[C@H]1C[C@H](O[C@@H]1O[C@H](CO)[C@@H](O)[C@H](O)[C@H]1O)/C(C)=C/CO", "values": [
      {"measurement": "Activity", "setting": "[1]", "result": "6.7 to 96", "unit": "%"},
      {"measurement": "Activity", "setting": "[2]", "result": "1.1 to 29.4", "unit": "%"}
    ]},
    {"smiles": "CC(=O)O[C@H]1C[C@H]([C@@](C)(O)[C@H]2CC(C)=C(C)C(=O)O2)[C@@]2(C)CC[C@H]3[C@@H](C[C@H]4O[C@]45CC=CC(=O)[C@]35C)[C@@]12O", "values": [
      {"measurement": "Activity", "setting": "[1]", "result": "6.7 to 96", "unit": "%"},
      {"measurement": "inhibition", "setting": "[3]", "result": "Active"}
    ]},
    {"smiles": "C=C(CC[C@@H]1[C@@]2(C)CCCC(C)(C)[C@@H]2CC[C@@]1(C)O)[C@H](O)CO", "values": [
      {"measurement": "Activity", "setting": "[1]", "result": "6.7 to 96", "unit": "%"},
      {"measurement": "Activity", "setting": "[2]", "result": "1.1 to 29.4", "unit": "%"}
    ]},
    {"smiles": "C=C1CC[C@H]2C(C)(C)CCC[C@]2(C)[C@H]1Cc1occc1C", "values": [
      {"measurement": "IC50", "setting": "[4]", "result": 64.4, "unit": "µM"},
      {"measurement": "Activity", "setting": "[2]", "result": "1.1 to 29.4", "unit": "%"},
      {"measurement": "inhibition", "setting": "[5]", "result": 57.5, "unit": "%"}
    ]},
    {"smiles": "C=C1CC[C@H]2C(C)(C)CCC[C@]2(C)[C@H]1CC/C(=C/CO)CO", "values": [
      {"measurement": "inhibition", "setting": "[3]", "result": "Active"},
      {"measurement": "inhibition", "setting": "[5]", "result": 33.9, "unit": "%"}
    ]},
    {"smiles": "CC(=O)O[C@H]1C[C@H]([C@@](C)(O)[C@H]2CC(C)=C(C)C(=O)O2)[C@@]2(C)CC[C@H]3[C@@H](C[C@@H](O)[C@@]4(Cl)CC=CC(=O)[C@]34C)[C@@]12O", "values": [
      {"measurement": "Activity", "setting": "[1]", "result": "6.7 to 96", "unit": "%"},
      {"measurement": "inhibition", "setting": "[3]", "result": "Active"}
    ]},
    {"smiles": "C=C1CC[C@H]2C(C)(C)CCC[C@]2(C)[C@H]1C[C@@H](O)/C(C)=C/CO", "values": [
      {"measurement": "Activity", "setting": "[1]", "result": "6.7 to 96", "unit": "%"},
      {"measurement": "Activity", "setting": "[2]", "result": "1.1 to 29.4", "unit": "%"}
    ]},
    {"smiles": "C=C1CC[C@H]2C(C)(C)CCC[C@]2(C)[C@H]1C[C@H](O[C@@H]1O[C@H](COC(C)=O)[C@@H](OC(C)=O)[C@H](OC(C)=O)[C@H]1OC(C)=O)/C(C)=C/COC(=O)CC(C)C", "values": [
      {"measurement": "Activity", "setting": "[1]", "result": "6.7 to 96", "unit": "%"},
      {"measurement": "inhibition", "setting": "[3]", "result": "Active"}
    ]},
    {"smiles": "CO[C@@H]1CC(=O)[C@]2(C)[C@H]3CC[C@]4(C)[C@@H]([C@@](C)(O)[C@H]5CC(C)=C(C)C(=O)O5)C[C@H](OC(C)=O)[C@]4(O)[C@@H]3C[C@H]3O[C@]32C1", "values": [
      {"measurement": "Activity", "setting": "[1]", "result": "6.7 to 96", "unit": "%"},
      {"measurement": "inhibition", "setting": "[3]", "result": "Active"}
    ]},
    {"smiles": "C=C(CC[C@@H]1[C@@]2(C)CCCC(C)(C)[C@@H]2CC[C@@]1(C)O)[C@@H](O)CO", "values": [
      {"measurement": "Activity", "setting": "[1]", "result": "6.7 to 96", "unit": "%"},
      {"measurement": "Activity", "setting": "[2]", "result": "1.1 to 29.4", "unit": "%"}
    ]},
    {"smiles": "CC(=O)O[C@H]1C[C@H]([C@@](C)(O)[C@H]2CC(C)=C(C)C(=O)O2)[C@@]2(C)CC[C@H]3[C@@H](C[C@@H](OC(C)=O)[C@@]4(Cl)CC=CC(=O)[C@]34C)[C@@]12O", "values": [
      {"measurement": "Activity", "setting": "[1]", "result": "6.7 to 96", "unit": "%"},
      {"measurement": "inhibition", "setting": "[3]", "result": "Active"}
    ]},
    {"smiles": "C=C(C)C(C)(O)CC[C@@H](C)[C@H]1CC[C@H]2[C@@H]3CC=C4C[C@@H](O)CC[C@]4(C)[C@H]3CC[C@]12C", "note": "(stereo partly drawn)", "values": [
      {"measurement": "inhibition", "setting": "[3]", "result": "Active"},
      {"measurement": "inhibition", "setting": "[5]", "result": 24, "unit": "%"}
    ]},
    {"smiles": "C=C1CC[C@H]2C(C)(C)CCC[C@]2(C)[C@H]1C[C@H](O)/C(C)=C/CO", "values": [
      {"measurement": "Activity", "setting": "[1]", "result": "6.7 to 96", "unit": "%"},
      {"measurement": "Activity", "setting": "[2]", "result": "1.1 to 29.4", "unit": "%"}
    ]},
    {"smiles": "C=C1CC[C@H]2C(C)(C)CCC[C@]2(C)[C@H]1CC(=O)/C(C)=C/CO", "values": [
      {"measurement": "Activity", "setting": "[1]", "result": "6.7 to 96", "unit": "%"},
      {"measurement": "Activity", "setting": "[2]", "result": "1.1 to 29.4", "unit": "%"}
    ]}
  ]
}
